Measured values taken from ChEMBL document CHEMBL4052826, “Design and Synthesis of Novel Reactive Oxygen Species Inducers for the Treatment of Pancreatic Ductal Adenocarcinoma” (J Med Chem, 2018).
Activity calls are given as the source filed them. The calls are words filed in the database; no cut-off is given here.

Legend:
MIA PaCa-2 [1] = assay: Inhibition of mtDNA transcription from LSP promoter in human MIAPaCa2 cells at 5 times IC50 after 4 hrs by Bru-seq analysis; format: functional, cell-based
Outline: (§1)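 Nascent RNA sequencing (Bru-seq): 4×10^6 MIA PaCa-2 cells seeded in 10 cm dishes, treated next day for 4 h with drug or DMSO. Bromouridine (2 mM final) added for the last 30 min. Total RNA taken in TRIZOL; labeled RNA immunocaptured, converted to cDNA libraries and deep sequenced. Signal compared with DMSO-treated cells.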

PANC-1 = assay: Induction of unfolded protein response in human PANC1 cells assessed as upregulation of CHOP expression at 2 uM by Western blot analysis; format: functional, cell-based; conditions: TDE = time-dependent effect
Outline: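 Cells (4×10^5) seeded in 60 mm dishes, cultured in RPMI1640 with 10% FBS, 5% CO2, 37°C, then compound-treated. Lysed 30 min at 4°C, BCA-quantified, 40 μg protein resolved by SDS-PAGE, transferred to PVDF, probed overnight at 4°C with primary antibodies (1:1000; GAPDH or actin loading control), then Dylight 800 secondary; fluorescence scanned. Bands normalized to loading control; mean ± SD, three independent experiments.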

Mus musculus [2] = assay: Toxicity in NOD/SCID mouse xenografted with human MIAPaCa2 cells assessed as weakness at 5 mg/kg, ip administered 5 times a week until day 44; format: organism-based; conditions: in vivo
Outline: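 Subcutaneous flank MIA PaCa-2 xenografts (2.0×10^6 cells) in 6-week NOD/SCID mice, randomized at 65 mm3 (n=5/group: vehicle or drug). Dosed ip in 5% DMSO/60% propylene glycol/35% saline, five days on/two off, to day 44. Body weight tracked and mice watched for weakness, weight loss or lethargy; mean ± SEM.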

Mus musculus [3] = assay: Toxicity in NOD/SCID mouse xenografted with human MIAPaCa2 cells assessed as microscopic changes in lung at 5 mg/kg, ip administered 5 times a week until day 44 by hematoxylin and eosin staining-based inverted microscopic method; format: organism-based; conditions: in vivo
Outline: (§2)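 Necropsy after the 44-day ip course in MIA PaCa-2 xenograft-bearing NOD/SCID mice: heart, kidney, liver, lung, spleen and pancreas fixed in 10% neutral buffered formalin, paraffin-embedded, sectioned and stained with hematoxylin and eosin. Sections examined by inverted microscope at 20X, compared with vehicle-treated animals.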

Mus musculus [4] = assay: Induction of unfolded protein response in tumor of NOD/SCID mouse xenografted with MIAPaCa2 cells assessed as upregulation of CHOP expression at 5 mg/kg, ip administered 5 times a week until day 44 by Western blot method; format: functional, organism-based
Outline: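 Dosed ip in 5% DMSO/60% propylene glycol/35% saline, five days on/two off, until day 44, versus vehicle. Tumor lysates immunoblotted with primary antibodies, Dylight 800 secondary, fluorescent scan.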

MIA PaCa-2 [5] = assay: Cytotoxicity against gemcitabine-resistant human MIAPaCa2 cells assessed as decrease in cell proliferation after 72 hrs by MTT assay; format: functional, cell-based
Outline: (§3)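 MTT assay. Cells (3000–8000/well) attached overnight in RPMI1640 with 10% FBS; the GR line was kept with 200 nM gemcitabine. Serial dilutions (30 nM–10 μM for most lines) were applied for 72 h. MTT was added at a final 300 μg/mL for 3 h at 37°C, formazan was dissolved in DMSO and A570 read. Inhibition = (1 − OD treated/OD control) × 100. IC50 given as mean ± SD, three independent experiments.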

MIA PaCa-2 [6] = assay: Cytotoxicity against human MIAPaCa2 cells assessed as decrease in cell proliferation after 72 hrs in presence of NAC by MTT assay; format: functional, cell-based
Outline: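 MIA PaCa-2 cells were treated for 72 h with compound in the presence of 5 mM NAC. Viability was read by MTT (final 300 μg/mL, 3 h, A570). Mean ± SD of three independent experiments.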

Mus musculus [7] = assay: Toxicity in NOD/SCID mouse xenografted with human MIAPaCa2 cells assessed as body weight loss at 5 mg/kg, ip administered 5 times a week until day 44 followed by dose escalation up to 20 mg/kg until day 67; format: organism-based; conditions: in vivo
Outline: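 After a 44-day course (ip, five days on/two off, in 5% DMSO/60% propylene glycol/35% saline), two mice per group stayed on study and dose was gradually raised from 5 to 20 mg/kg until day 67 in MIA PaCa-2 flank xenografts in NOD/SCID mice. Body weight monitored; mean ± SEM.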

BXPC-3 [8] = assay: Induction of reactive oxygen species generation in human BxPC3 cells assessed as upregulation of NQO1 expression at 2 uM after 4 to 24 hrs by Western blot analysis; format: functional, cell-based
Outline: (§4)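 Immunoblotting. Cells (4×10^5) in 60 mm dishes were treated, lysed 30 min at 4°C and quantified by BCA. 40 μg protein was run on SDS-PAGE and transferred to PVDF. Primary antibodies (1:1000) incubated overnight at 4°C, then Dylight 800 secondary, with fluorescent scanning. Bands were normalized to GAPDH or actin loading controls. Mean ± SD, three independent experiments, Student's t-test.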

MIA PaCa-2 [9] = assay: Induction of reactive oxygen species generation in human MIAPaCa2 cells assessed as upregulation of HO-1 expression at 2 uM after 4 to 24 hrs by Western blot analysis; format: functional, cell-based; outline: as §4
Mus musculus [10] = assay: Toxicity in NOD/SCID mouse xenografted with human MIAPaCa2 cells assessed as body weight loss at 5 mg/kg, ip administered 5 times a week co-administered with gemcitabine at 15 mg/kg administered once a week for 48 days; format: organism-based; conditions: in vivo, 1152 h
Outline: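 MIA PaCa-2 xenografted NOD/SCID mice randomized at 75 mm3 into vehicle (n=4), single-agent (n=3 each) and combination (n=3) arms. Drug given at 5 mg/kg five times a week, gemcitabine at 15 mg/kg once a week, over a 48-day period. Body weight followed; mean ± SEM.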

MIA PaCa-2 [11] = assay: Inhibition of mtDNA transcription from HSP2 promoter in human MIAPaCa2 cells at 5 times IC50 after 4 hrs by Bru-seq analysis; format: functional, cell-based; outline: as §1
MIA PaCa-2 [12] = assay: Induction of reactive oxygen species generation in human MIAPaCa2 cells assessed as upregulation of NQO1 gene expression after 4 hrs by Bru-seq analysis; format: functional, cell-based
MIA PaCa-2 [13] = assay: Induction of reactive oxygen species generation in human MIAPaCa2 cells assessed as upregulation of HMOX1 gene expression after 4 hrs by Bru-seq analysis; format: functional, cell-based
MIA PaCa-2 [14] = assay: Antiproliferative activity against human MIAPaCa2 cells xenografted in NOD/SCID mouse at 5 mg/kg, ip administered 5 times a week until day 44 by ki67 staining-based assay; format: functional, organism-based
BXPC-3 [15] = assay: Cytotoxicity against human BxPC3 cells assessed as decrease in cell proliferation after 72 hrs by MTT assay; format: functional, cell-based; conditions: BXPC-3, 72 h; outline: as §3
MIA PaCa-2 [16] = assay: Cytotoxicity against human MIAPaCa2 cells assessed as decrease in cell proliferation after 72 hrs by MTT assay; format: functional, cell-based; outline: as §3
MIA PaCa-2 [17] = assay: Downregulation of Sp3 gene expression in human MIAPaCa2 cells at IC50 to 5 times IC50 after 4 hrs by Bru-seq analysis; format: functional, cell-based
Mus musculus [18] = assay: Toxicity in NOD/SCID mouse xenografted with human MIAPaCa2 cells assessed as microscopic changes in liver at 5 mg/kg, ip administered 5 times a week until day 44 by hematoxylin and eosin staining-based inverted microscopic method; format: organism-based; conditions: in vivo; outline: as §2

O=C1C(Nc2ccc(-c3ccccc3)cc2)=CC(=O)c2ncncc21
inhibition (MIA PaCa-2 [1]): Active | Activity (PANC-1): Tde | Activity (Mus musculus [2]): Non-Toxic | Activity (Mus musculus [3]): Non-Toxic | Activity (Mus musculus [4]): Active | Activity (MIA PaCa-2 [5]): Dose-dependent effect | IC50 (MIA PaCa-2 [5]; MIA PaCa-2, 72 h): 1000 nM | Activity (MIA PaCa-2 [6]): inactive | Activity (Mus musculus [7]): Non-Toxic | Activity (BXPC-3 [8]): inactive | Activity (MIA PaCa-2 [9]): Active | Activity (Mus musculus [10]): Non-Toxic | inhibition (MIA PaCa-2 [11]): Active | Activity (MIA PaCa-2 [12]): Dose-dependent effect | Activity (MIA PaCa-2 [13]): Dose-dependent effect | Activity (MIA PaCa-2 [14]): Active | IC50 (BXPC-3 [15]): 500 nM | Activity (MIA PaCa-2 [16]): Dose-dependent effect | IC50 (MIA PaCa-2 [16]; MIA PaCa-2, 72 h): 900 nM | Activity (MIA PaCa-2 [17]): inactive | Activity (Mus musculus [18]): Non-Toxic
